Assay outcomes as filed in PubChem BioAssay.
Lipid droplet = hepatic lipid droplet formation modulation; AML12 mouse hepatocytes, oleate lipid droplets, BODIPY imaging; 240,000 tested, 0.4% active; inhibition, % at 6.5 µM; AID 1656;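 active = lipid droplet intensity inhibited by at least 50%, with more than 500 cells counted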
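Material: mouse AML12 hepatocyte cell line, fixed after treatment; Timing: compound with oleate, overnight; Technique: high-content imaging of BODIPY-stained droplets and DAPI nuclei; Probe or stimulus: oleate, 100 µM final; Dosing: compound at 6.5 µM only.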
aDG glyco up = alpha-DG glycosylation activation; 360,000 tested, 0.22% active; Pro5-aDG cells, alpha-DG glycosylation AlphaScreen (IIH6); 0% Pro5, 100% B10-LARGE cell signal; activation, % at 10 µM;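 active = activation of at least 8% versus controls, or a plate z-score of at least 8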;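 also: Pro5 are CHO cells carrying HIG-tagged alpha-DG that lacks glycosylation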
ADAM10 inh = inhibits human ADAM10. O14672. recombinant ADAM10, EDANS/DABCYL FRET peptide cleavage, 3 h. inhibition, % at 7 µM. 370,000 tested, 0.62% active. AID 720582;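 active = inhibition above a per-campaign cutoff equal to the mean of compounds falling between control-based bounds plus 3 SD, cut at about 20% in these data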;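 also: 0% = DMSO wells while the 100% control is not disclosed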
MPTP block = permeability transition pore inhibition | isolated mouse mitochondria, Ca2+ swelling absorbance, 30 min | inhibition, % at 10 µM | 360,000 tested, 1.4% active | AID 602449;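 active = inhibition of 50% or more, scaled per plate between neutral and stimulator controls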;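 also: 0% = DMSO wells given calcium and 100% = 1 mM EGTA wells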
V-ATPase pHluor = alters yeast V-ATPase proton transport | S. cerevisiae, pHLuorin cytosolic pH fluorescence | response, % at 10 µM | 350,000 tested, 0.37% active | AID 504577; in the data active = response mostly above about 7.3%, no sharp cut-off; inactive = mostly below about 5.4%; also: actives read high
ADAM17 inh = ADAM17 inhibition, QFRET primary screen. AID 720648. inhibition, % at 6.95 µM. recombinant ADAM17, EDANS/DABCYL FRET peptide cleavage. P78536. 370,000 tested, 0.83% active;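 active = inhibition above the mean of compounds lying between control limits plus 3 SD, set per campaign, cut at about 8.5% in these data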;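 also: 0% = DMSO-only wells as the low control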
Target sequence (P78536 215-824 limits assumed): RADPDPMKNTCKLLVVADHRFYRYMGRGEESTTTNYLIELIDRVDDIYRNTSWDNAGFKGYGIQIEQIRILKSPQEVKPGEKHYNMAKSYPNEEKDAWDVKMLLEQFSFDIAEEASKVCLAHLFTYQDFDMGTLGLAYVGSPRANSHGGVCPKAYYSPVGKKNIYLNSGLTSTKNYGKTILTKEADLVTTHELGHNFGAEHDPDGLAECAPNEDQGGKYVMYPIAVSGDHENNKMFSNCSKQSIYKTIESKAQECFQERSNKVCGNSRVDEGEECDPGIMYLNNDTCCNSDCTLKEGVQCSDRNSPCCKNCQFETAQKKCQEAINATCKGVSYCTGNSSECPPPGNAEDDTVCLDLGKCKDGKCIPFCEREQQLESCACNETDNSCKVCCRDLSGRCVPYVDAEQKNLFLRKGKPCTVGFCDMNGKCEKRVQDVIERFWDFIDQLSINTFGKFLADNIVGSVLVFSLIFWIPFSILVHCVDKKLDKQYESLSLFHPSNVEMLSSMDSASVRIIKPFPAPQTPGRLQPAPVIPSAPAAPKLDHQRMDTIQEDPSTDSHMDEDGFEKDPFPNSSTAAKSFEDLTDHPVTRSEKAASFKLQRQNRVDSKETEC
Lipid drop inh = hepatic lipid droplet formation inhibition, confirmed | shares compounds with Lipid droplet | AML12 mouse hepatocytes, BODIPY lipid droplet imaging; droplets induced with 100 µM oleic acid | inhibition, % at 5.2 µM | 870 tested, 65% active | AID 463183;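 active = inhibition of lipid droplet metric at least 50%, with more than 300 cells in each of four replicates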;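 also: plate controls were DMSO with oleic acid for no effect and 5 µM Triacsin-C for full effect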
AML12 cytotox = toxic to AML12 mouse hepatocytes in counter-screen. shares compounds with Lipid droplet. DAPI nuclear morphology cytotoxicity imaging; hits give high values; cells fed 100 µM oleate overnight. z-score at 5 µM. 870 tested, 3% active. AID 463200; in the data active = z-score above about 6.3;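 also: compound exposure lasted overnight at 37 °C before fixation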
AML12 tox conf = confirmation of cytotoxicity in AML12 mouse hepatocytes | shares compounds with Lipid droplet | AML12 mouse hepatocyte viability, ATP luminescence; cells loaded with 100 µM oleic acid | cytotoxicity, % at 50 µM | 530 tested, under 10 active | AID 463219;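 active = cytotoxicity above 50% in each of four replicates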;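 also: compound exposure lasted overnight at 37 °C before the ATP read; 0% = DMSO-treated cells and 100% = wells with no cells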
V-ATPase pH SP = yeast V-ATPase proton transport regulation; shares compounds with V-ATPase pHluor; S. cerevisiae pHLuorin cytosolic pH; response, % at 10 µM; 980 tested, 2% active; in the data active = response above about 24%;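 also: plate controls were vehicle wells for no effect and positive control wells for full effect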
MPTP counter = Rhodamine 123 counter-screen of mitochondrial pore hits; shares compounds with MPTP block; isolated mitochondria, membrane potential, Rhodamine 123 fluorescence; inhibition, % at 10 µM; 5,000 tested, 78% active; AID 624504; in the data active = inhibition above about 22%;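 also: 0% = DMSO vehicle and 100% = positive control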
aDG glyco conf = alpha-DG glycosylation activation, confirmation. shares compounds with aDG glyco up. Pro5-aDG cells, IIH6 AlphaLISA; scaled to LARGE-overexpressing B10 cells as 100%. activation, % at 10 µM (by protocol). 600 tested, 17% active;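 active = activation of at least 7% in one or more replicates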;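 also: cells exposed to compound for two days before detection; 0% = DMSO-treated Pro5 cells and 100% = DMSO-treated B10-LARGE cells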
ADAM10 confirm = confirmation of inhibitors of human ADAM10 | AID 743208 | shares compounds with ADAM10 inh | 2,100 tested, 1% active | inhibition, % at 6.95 µM | ADAM10 QFRET peptide cleavage, EDANS fluorescence;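 active = inhibition above about 20% chosen separately for each screening run, limit read from the data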;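 also: 0% = DMSO wells and 100% = marimastat wells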
ADAM17 ctr = inhibits human ADAM17 in ADAM10 exosite counter-screen; ADAM17 QFRET peptide cleavage, EDANS fluorescence; 2,100 tested, 0.5% active; shares compounds with ADAM10 inh; inhibition, % at 6.95 µM;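 active = mean triplicate inhibition above the solvent-only control wells' mean plus 3 SD, cut at about 12% in these data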;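 also: 0% = DMSO wells and 100% = marimastat wells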
ADAM10 ctr = ADAM10 inhibition, counter-screen for ADAM17 exosite hits. 2,900 tested, 47% active. inhibition, % at 6.95 µM. AID 743256. recombinant ADAM10, EDANS/DABCYL FRET peptide cleavage, 3 h. shares compounds with ADAM17 inh;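 active = mean inhibition over the triplicate runs exceeds the activity threshold set in the earlier primary screen, cut at about 20% in these data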;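 also: 0% = DMSO wells and 100% = marimastat wells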
ADAM17 confirm = human ADAM17 inhibition, confirmation. shares compounds with ADAM17 inh. AID 743257. 2,900 tested, 65% active. inhibition, % at 6.95 µM. recombinant ADAM17, EDANS/DABCYL QFRET peptide cleavage;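 active = mean inhibition across replicates above the hit cutoff set in the primary screen, cut at about 8.5% in these data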;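 also: 0% = DMSO wells and 100% = marimastat wells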
* = called active by the depositor; . = not tested or not shown. A selection: hits, their analogues and other compounds. The true share with any hit is near 3.1%.

SMILES	Lipid droplet	aDG glyco up	ADAM10 inh	MPTP block	V-ATPase pHluor	ADAM17 inh	Lipid drop inh	AML12 cytotox	others
Cc1ccc(Nc2nnc(C)c3ccccc23)c(C)c1	.	-0.2	-1.6	-0.2	12.4*	6.7	.	.	V-ATPase pH SP=9.1
Cc1cccc(-c2nnc(SCc3cccc4ccccc34)n2-c2ccc(Cl)cc2)c1	.	.	6.6	.	.	2.7	.	.
Cn1nc(C(F)(F)F)c(-c2cccc(C(F)(F)F)c2)c1NC(=O)Nc1ccc(F)cc1	69.0*	0.2	9.0	78.8*	2.2	6.8	90.0*	-0.643	AML12 tox conf=-0.4;MPTP counter=81.7*
O=S(=O)(c1ccc(F)cc1)n1c(CN2CCOCC2)nc2ccccc21	.	.	-9.2	.	.	-0.5	.	.
Cc1ccc(S(=O)(=O)CNC(=S)c2cccc(C)c2)cc1	-0.4	-0.1	9.9	1.3	-3.5	2.1	.	.
COc1ccc(Cl)c(NC(=O)C/C(C)=N/NC(=O)CCc2ccccc2)c1	122.2*	0.1	24.7*	-0.4	2.5	10.6*	98.9*	-0.547	AML12 tox conf=11.9;ADAM10 confirm=1.2;ADAM17 ctr=-0.2;ADAM10 ctr=-1.9;ADAM17 confirm=1.7
CCn1cc([N+](=O)[O-])c(C(=O)N2N=C(c3ccc4ccccc4c3)CC2c2ccccc2O)n1 (stereo unspecified)	79.0*	0.2	24.4*	-0.3	2.9	9.1*	87.8*	-1.62	AML12 tox conf=10.7;ADAM10 confirm=8.2;ADAM17 ctr=2.5;ADAM10 ctr=33.2*;ADAM17 confirm=17.9*
O=C(Nc1ccccc1)OCc1cnc(Cl)s1	8.4	-0.1	-6.5	1.6	7.0*	-3.5	.	.	V-ATPase pH SP=2.0
Cc1nn(-c2ccc(Cl)cc2)c(=O)c2c(C)noc12	24.6	0.0	0.5	1.1	-0.8	-1.6	.	.	V-ATPase pH SP=-2.1
Cc1ccccc1Nc1nnc(SCc2cc([N+](=O)[O-])cc3c2OCOC3)s1	37.8	0.4	.	-1.2	-0.5	.	.	.
CCOC(=O)Cc1nc2ccccc2[nH]1	11.9	0.0	-358.7	0.3	2.9	-123.3	.	.	V-ATPase pH SP=-5.0
O=c1ccc(OCCOc2ccccc2)nn1-c1ccccc1	-19.5	0.1	5.9	-3.5	14.7*	3.9	.	.	V-ATPase pH SP=6.5
O=C(CNc1cc(S(=O)(=O)N2CCCC2)ccc1OCC(F)(F)F)Nc1cccc(C(F)(F)F)c1	54.1*	0.4	26.0*	51.3*	-2.9	10.7*	-4.2	0.042	MPTP counter=48.4*;ADAM10 confirm=2.6;ADAM17 ctr=0.5;ADAM10 ctr=40.6*;ADAM17 confirm=17.4*
COC(=O)[C@@]12CCCCC3=C1N(CCC3)C(=O)[C@H]2CC(=O)N1CCSCC1	.	.	-6.4	.	.	-4.5	.	.
O=C(NCc1ccc(C(=O)N2CCCN(Cc3ccccc3)CC2)cc1)c1cccc(Br)c1	.	.	-2.4	.	.	0.5	.	.
Cc1cc2c(s1)c1cnn(Cc3ccc(F)cc3F)c(=O)c1n2C	.	.	-2.0	.	.	-4.2	.	.
Cc1ccc(-c2[nH]c3ccccc3c2SCCNC(=O)c2ccc(S(=O)(=O)N3CCOCC3)cc2)cc1	54.0*	0.4	24.2*	-2.9	-0.5	11.1*	91.1*	-0.724	AML12 tox conf=1.0;ADAM10 confirm=6.9;ADAM17 ctr=2.0;ADAM10 ctr=26.6*;ADAM17 confirm=16.4*
Fc1ccccc1-c1n[nH]c(=S)n1N=Cc1ccc(-c2ccccc2)cc1	.	.	4.2	.	.	-0.4	.	.
COc1ccc(CN2C/C(=C/c3ccccc3)N3C(=O)C[C@@H](c4ccc5ccccc5c4)N=C23)c(OC)c1	.	.	4.1	.	.	0.7	.	.
O=C(NCCc1ccccc1)c1oc2ccccc2c1COc1ccccc1	64.5*	0.7	19.9*	11.3	-1.5	7.2	86.5*	-0.0824	AML12 tox conf=-9.0;ADAM10 confirm=6.3;ADAM17 ctr=2.6
COc1ccc(CN(C)S(=O)(=O)c2nnc(NC(=O)c3cccc(OC)c3)s2)cc1	3.5	0.2	7.8	11.3	0.4	-1.0	.	.
C=CCn1c(COc2ccccc2)nnc1SCC(=O)c1ccc(-c2ccccc2)cc1	.	.	-3.9	.	.	4.8	.	.
O=C(COC(=O)COc1ccccc1)Nc1cccnc1Cl	.	0.1	-4.1	-0.5	-0.8	0.6	.	.
O=C(N/N=C/c1ccco1)c1cc(-c2ccc3ccccc3c2)n[nH]1	9.5	0.1	9.8	1.8	-2.4	3.1	.	.
COCC(=O)/C=C1\Sc2ccccc2N1C	1.0	-0.2	0.2	1.1	-2.7	-0.6	.	.
SMILES	Lipid droplet	aDG glyco up	ADAM10 inh	MPTP block	V-ATPase pHluor	ADAM17 inh	Lipid drop inh	AML12 cytotox	others
CCOc1ccc(CCNC(=O)COC(=O)c2cc(OC)cc(OC)c2)cc1OCC	61.0*	24.1*	-1.0	0.0	-0.5	-4.6	94.4*	-0.869	AML12 tox conf=7.2;aDG glyco conf=1.1
Cc1ccccc1C(=O)NC1CCN(CC(=O)Nc2ccccc2Cl)CC1	-1.0	0.0	13.0	0.6	-4.8	-2.0	.	.
CC1=C(C(=O)Nc2cc(C(=O)NCc3ccccc3)ccc2C)SCCO1	.	-0.2	3.3	0.7	55.3*	1.3	.	.	V-ATPase pH SP=1.5
CCCNS(=O)(=O)c1ccc(CCC(=O)Nc2cc(Cl)ccc2Oc2ccccc2)cc1	62.7*	0.7	20.9*	3.2	-8.1	6.6	92.8*	-0.0222	AML12 tox conf=38.0;ADAM10 confirm=5.4;ADAM17 ctr=2.8
COc1ccc2c(c1)c(CC(=O)Nc1ccc(C(C)=O)cc1)c(C)n2C(=O)c1ccc(Cl)cc1	72.9*	0.1	23.7*	38.1	-1.0	11.9*	77.1*	-0.587	AML12 tox conf=4.9;ADAM10 confirm=15.1;ADAM17 ctr=4.8;ADAM10 ctr=29.7*;ADAM17 confirm=17.6*
COCc1cn(-c2cccc(-c3noc4c3C(=O)N(CC(=O)N3CCOCC3)CC4)c2)nn1	.	.	1.0	.	.	1.4	.	.
